Test system: not listed separately
Experiment: Cytotoxicity against human fibroblasts assessed as cell viability after 72 hrs by MTT assay relative to control
Format: cell-based, Fibroblast
Set-up: concentration or dose not given beside the values
Settings: read-out: Activity
With NC(=O)/C(=C/c1c[nH]c2ccc(OCc3ccccc3)cc12)c1ccccc1 the viability at 72 h was 85%.
O=C(O)/C(=C/c1c[nH]c2ccccc12)c1ccccc1 showed a viability at 72 h of 85%.
In the case of COc1ccc(Cn2cc(/C=C(/C(=O)O)c3ccccc3)c3cc(OCc4ccccc4)ccc32)cc1, the viability at 72 h is reported as 85%.
In the case of COc1ccccc1/C(=C\c1cn(C(C)=O)c2ccc(OCc3ccccc3)cc12)C(=O)O, the viability at 72 h is reported as 85%.
Molecule CC(=O)n1cc(/C=C(/C(=O)O)c2ccc3c(c2)OCO3)c2cc(OCc3ccccc3)ccc21 has a viability at 72 h of 85%.
With COc1ccc(/C(=C\c2c[nH]c3ccc(OCc4ccccc4)cc23)C(N)=O)cc1 the viability at 72 h was 85%.
NC(=O)/C(=C/c1c[nH]c2ccccc12)c1ccccc1 showed a viability at 72 h of 85%.
CC(=O)n1cc(/C=C(/C(=O)O)c2ccc(OCc3ccccc3)cc2)c2cc(OCc3ccccc3)ccc21 gave a viability at 72 h of 85%.
With COc1cc(/C(=C\c2cn(C(C)=O)c3ccc(OCc4ccccc4)cc23)C(=O)O)cc(OC)c1OC the viability at 72 h was 85%.
COc1ccc(/C(=C\c2c[nH]c3ccccc23)C(N)=O)cc1 gave a viability at 72 h of 85%.

Test system: Caco-2
Experiment: Cytotoxicity against human Caco2 cells assessed as cell viability after 72 hrs by MTT assay
Format: functional, cell-based
Settings: Caco-2, 72 h
How it was run: (§1)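 Cells were grown at 37 °C in humidified 5% CO2/95% air. DU145 and A549 were kept in DMEM with 10% FCS, glutamine and nonessential amino acids. LNCaP, KB and M14 were kept in RPMI with 10% FCS, and Caco2 in MEM with 10% FCS. For the MTT assay, 1 × 10^4 cells were seeded per well and preincubated 24 h, then treated 72 h (DMSO ≤0.1%). MTT (0.5% in PBS) was added 4 h before the end, formazan was dissolved in DMSO, and OD was read at 550 nm. Triplicates were run.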
Work on NC(=O)/C(=C/c1c[nH]c2ccc(OCc3ccccc3)cc12)c1ccccc1 yielded an IC50 greater than 100 µM.
For O=C(O)/C(=C/c1c[nH]c2ccccc12)c1ccccc1, the IC50 was greater than 100 µM.
Molecule COc1ccc(/C(=C\c2c[nH]c3ccc(OCc4ccccc4)cc23)C(N)=O)cc1 has an IC50 greater than 100 µM.
In the case of NC(=O)/C(=C/c1c[nH]c2ccccc12)c1ccccc1, the IC50 is reported as greater than 100 µM.
COc1ccc(/C(=C\c2c[nH]c3ccccc23)C(N)=O)cc1 showed an IC50 greater than 100 µM.

Test system: LNCaP
Experiment: Cytotoxicity against human LNCAP cells assessed as cell viability after 72 hrs by MTT assay
Format: functional, cell-based
Settings: not given
How it was run: as §1
Molecule COc1ccc(Cn2cc(/C=C(/C(=O)O)c3ccccc3)c3cc(OCc4ccccc4)ccc32)cc1 has an IC50 of 38.2 µM.
COc1ccccc1/C(=C\c1cn(C(C)=O)c2ccc(OCc3ccccc3)cc12)C(=O)O gave an IC50 of 48.5 µM.
For CC(=O)n1cc(/C=C(/C(=O)O)c2ccc3c(c2)OCO3)c2cc(OCc3ccccc3)ccc21, the IC50 was 99.1 µM.
CC(=O)n1cc(/C=C(/C(=O)O)c2ccc(OCc3ccccc3)cc2)c2cc(OCc3ccccc3)ccc21 showed an IC50 of 77.7 µM.
For COc1cc(/C(=C\c2cn(C(C)=O)c3ccc(OCc4ccccc4)cc23)C(=O)O)cc(OC)c1OC, the IC50 was 59.6 µM.

Test system: DU-145
Experiment: Cytotoxicity against human DU145 cells assessed as cell viability after 72 hrs by MTT assay
Format: functional, cell-based
Settings: DU-145, 72 h
How it was run: as §1
Molecule NC(=O)/C(=C/c1c[nH]c2ccc(OCc3ccccc3)cc12)c1ccccc1 has an IC50 of 30.9 µM.
In the case of O=C(O)/C(=C/c1c[nH]c2ccccc12)c1ccccc1, the IC50 is reported as greater than 100 µM.
COc1ccc(Cn2cc(/C=C(/C(=O)O)c3ccccc3)c3cc(OCc4ccccc4)ccc32)cc1 showed an IC50 of 0.86 µM.
With COc1ccccc1/C(=C\c1cn(C(C)=O)c2ccc(OCc3ccccc3)cc12)C(=O)O the IC50 was 1.01 µM.
CC(=O)n1cc(/C=C(/C(=O)O)c2ccc3c(c2)OCO3)c2cc(OCc3ccccc3)ccc21 gave an IC50 of 1.15 µM.
COc1ccc(/C(=C\c2c[nH]c3ccc(OCc4ccccc4)cc23)C(N)=O)cc1 showed an IC50 of 39.8 µM.
For NC(=O)/C(=C/c1c[nH]c2ccccc12)c1ccccc1, the IC50 was 33.3 µM.
With CC(=O)n1cc(/C=C(/C(=O)O)c2ccc(OCc3ccccc3)cc2)c2cc(OCc3ccccc3)ccc21 the IC50 was 1.41 µM.
COc1cc(/C(=C\c2cn(C(C)=O)c3ccc(OCc4ccccc4)cc23)C(=O)O)cc(OC)c1OC gave an IC50 of 0.95 µM.
For COc1ccc(/C(=C\c2c[nH]c3ccccc23)C(N)=O)cc1, the IC50 was 40 µM.

Test system: KB
Experiment: Cytotoxicity against human KB cells assessed as cell viability after 72 hrs by MTT assay
Format: functional, cell-based
Settings: not given
How it was run: as §1
For NC(=O)/C(=C/c1c[nH]c2ccc(OCc3ccccc3)cc12)c1ccccc1, the IC50 was 40.3 µM.
In the case of O=C(O)/C(=C/c1c[nH]c2ccccc12)c1ccccc1, the IC50 is reported as greater than 100 µM.
For COc1ccc(Cn2cc(/C=C(/C(=O)O)c3ccccc3)c3cc(OCc4ccccc4)ccc32)cc1, the IC50 was 97 µM.
For COc1ccccc1/C(=C\c1cn(C(C)=O)c2ccc(OCc3ccccc3)cc12)C(=O)O, the IC50 was greater than 100 µM.
CC(=O)n1cc(/C=C(/C(=O)O)c2ccc3c(c2)OCO3)c2cc(OCc3ccccc3)ccc21 showed an IC50 greater than 100 µM.
COc1ccc(/C(=C\c2c[nH]c3ccc(OCc4ccccc4)cc23)C(N)=O)cc1 gave an IC50 greater than 100 µM.
For NC(=O)/C(=C/c1c[nH]c2ccccc12)c1ccccc1, the IC50 was greater than 100 µM.
Work on CC(=O)n1cc(/C=C(/C(=O)O)c2ccc(OCc3ccccc3)cc2)c2cc(OCc3ccccc3)ccc21 yielded an IC50 of 43 µM.
For COc1cc(/C(=C\c2cn(C(C)=O)c3ccc(OCc4ccccc4)cc23)C(=O)O)cc(OC)c1OC, the IC50 was greater than 100 µM.
For COc1ccc(/C(=C\c2c[nH]c3ccccc23)C(N)=O)cc1, the IC50 was 86.2 µM.

Test system: M14
Experiment: Cytotoxicity against human M14 cells assessed as cell viability after 72 hrs by MTT assay
Format: functional, cell-based
Settings: M14, 72 h
How it was run: as §1
Molecule NC(=O)/C(=C/c1c[nH]c2ccc(OCc3ccccc3)cc12)c1ccccc1 has an IC50 greater than 100 µM.
In the case of O=C(O)/C(=C/c1c[nH]c2ccccc12)c1ccccc1, the IC50 is reported as greater than 100 µM.
Work on COc1ccc(Cn2cc(/C=C(/C(=O)O)c3ccccc3)c3cc(OCc4ccccc4)ccc32)cc1 yielded an IC50 of 64.5 µM.
Molecule COc1ccccc1/C(=C\c1cn(C(C)=O)c2ccc(OCc3ccccc3)cc12)C(=O)O has an IC50 greater than 100 µM.
Molecule CC(=O)n1cc(/C=C(/C(=O)O)c2ccc3c(c2)OCO3)c2cc(OCc3ccccc3)ccc21 has an IC50 greater than 100 µM.
Molecule COc1ccc(/C(=C\c2c[nH]c3ccc(OCc4ccccc4)cc23)C(N)=O)cc1 has an IC50 greater than 100 µM.
In the case of NC(=O)/C(=C/c1c[nH]c2ccccc12)c1ccccc1, the IC50 is reported as 45.4 µM.
In the case of CC(=O)n1cc(/C=C(/C(=O)O)c2ccc(OCc3ccccc3)cc2)c2cc(OCc3ccccc3)ccc21, the IC50 is reported as 58.2 µM.
With COc1cc(/C(=C\c2cn(C(C)=O)c3ccc(OCc4ccccc4)cc23)C(=O)O)cc(OC)c1OC the IC50 was 57.1 µM.
COc1ccc(/C(=C\c2c[nH]c3ccccc23)C(N)=O)cc1 showed an IC50 of 53 µM.

Test system: A549
Experiment: Cytotoxicity against human A549 cells assessed as cell viability after 72 hrs by MTT assay
Format: functional, cell-based
Settings: A549, 72 h
How it was run: as §1
With COc1ccc(Cn2cc(/C=C(/C(=O)O)c3ccccc3)c3cc(OCc4ccccc4)ccc32)cc1 the IC50 was 1 µM.
For COc1ccccc1/C(=C\c1cn(C(C)=O)c2ccc(OCc3ccccc3)cc12)C(=O)O, the IC50 was 57.2 µM.
CC(=O)n1cc(/C=C(/C(=O)O)c2ccc3c(c2)OCO3)c2cc(OCc3ccccc3)ccc21 showed an IC50 of 53.6 µM.
For CC(=O)n1cc(/C=C(/C(=O)O)c2ccc(OCc3ccccc3)cc2)c2cc(OCc3ccccc3)ccc21, the IC50 was 44.1 µM.
With COc1cc(/C(=C\c2cn(C(C)=O)c3ccc(OCc4ccccc4)cc23)C(=O)O)cc(OC)c1OC the IC50 was 89.1 µM.
